Source: ChEMBL document CHEMBL4270541, “Synthesis and antimicrobial evaluation of amino sugar-based naphthoquinones and isoquinoline-5,8-diones and their halogenated compounds” (Eur J Med Chem, 2018)
In brackets after ≈: the same amount, converted by molar mass. Activity calls are given as the source filed them. No cut-off for these calls is given here.

Experiments:
[1] = tested on: Escherichia coli; test: Antimicrobial activity against Escherichia coli; assay type: functional
[2] = tested on: Escherichia coli; test: Bactericidal activity against Escherichia coli; assay type: functional
[3] = tested on: Enterococcus faecalis; test: Antimicrobial activity against Enterococcus faecalis INCQS 00234 ATCC 29212 assessed as zone of inhibition at 5 mg/ml after 18 to 24 hrs by disc diffusion method; assay type: functional; conditions: ATCC 29212 INCQS 00234, read-out: IZ
[4] = tested on: Staphylococcus aureus; test: Antimicrobial activity against Staphylococcus aureus INCQS 00015 ATCC 25923 assessed as zone of inhibition at 5 mg/ml after 18 to 24 hrs by disc diffusion method; assay type: functional; conditions: read-out: IZ
[5] = tested on: Staphylococcus epidermidis; test: Antimicrobial activity against Staphylococcus epidermidis INCQS 00016 ATCC 12228 assessed as zone of inhibition at 5 mg/ml after 18 to 24 hrs by disc diffusion method; assay type: functional; conditions: ATCC 12228 INCQS 00016, read-out: IZ
[6] = tested on: Staphylococcus simulans; test: Antimicrobial activity against Staphylococcus simulans INCQS 00254 ATCC 27851 assessed as zone of inhibition at 5 mg/ml after 18 to 24 hrs by disc diffusion method; assay type: functional; conditions: read-out: IZ
[7] = tested on: Staphylococcus aureus; test: Antimicrobial activity against methicillin-resistant Staphylococcus aureus BMB9393 assessed as zone of inhibition at 5 mg/ml after 18 to 24 hrs by disc diffusion method; assay type: functional; conditions: read-out: IZ
[8] = tested on: Escherichia coli; test: Antimicrobial activity against Escherichia coli INCQS 00033 ATCC 25922 assessed as zone of inhibition at 5 mg/ml after 18 to 24 hrs by disc diffusion method; assay type: functional; conditions: ATCC 25922 INCQS 00033, read-out: IZ
[9] = tested on: Proteus mirabilis; test: Antimicrobial activity against Proteus mirabilis INCQS 00095 ATCC 15290 assessed as zone of inhibition at 5 mg/ml after 18 to 24 hrs by disc diffusion method; assay type: functional; conditions: read-out: IZ
[10] = tested on: Klebsiella pneumoniae; test: Antimicrobial activity against Klebsiella pneumoniae INCQS 00083 ATCC 4352 assessed as zone of inhibition at 5 mg/ml after 18 to 24 hrs by disc diffusion method; assay type: functional; conditions: read-out: IZ
[11] = tested on: Pseudomonas aeruginosa; test: Antimicrobial activity against Pseudomonas aeruginosa INCQS 00099 ATCC 27853 assessed as zone of inhibition at 5 mg/ml after 18 to 24 hrs by disc diffusion method; assay type: functional; conditions: read-out: IZ
[12] = tested on: Staphylococcus aureus; test: Ratio of MBC99.9 to MIC for Staphylococcus aureus INCQS 00015 ATCC 25923; assay type: functional
Outline: (§1)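 MBC/MIC ratio from the 24 h, 37°C microdilution MIC and the agar-plating MBC (99.9% growth inhibition). A ratio ≤2 was classed as bactericidal and ≥4 as bacteriostatic.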

[13] = tested on: Staphylococcus aureus; test: Antimicrobial activity against Staphylococcus aureus INCQS 00015 ATCC 25923 after 24 hrs by microdilution assay; assay type: functional; conditions: INCQS 00015 ATCC 25923, 24 h
[14] = tested on: Staphylococcus simulans; test: Antimicrobial activity against Staphylococcus simulans INCQS 00254 ATCC 27851 after 24 hrs by microdilution assay; assay type: functional; conditions: INCQS 00254 ATCC 27851, 24 h
[15] = tested on: Escherichia coli; test: Antimicrobial activity against Escherichia coli INCQS 00033 ATCC 25922 after 24 hrs by microdilution assay; assay type: functional; conditions: ATCC 25922 INCQS 00033, 24 h
[16] = tested on: Pseudomonas aeruginosa; test: Antimicrobial activity against Pseudomonas aeruginosa INCQS 00099 ATCC 27853 after 24 hrs by microdilution assay; assay type: functional; conditions: INCQS 00099 ATCC 27853, 24 h
[17] = tested on: Staphylococcus aureus; test: Antimicrobial activity against methicillin-resistant Staphylococcus aureus BMB9393 after 24 hrs by microdilution assay; assay type: functional; conditions: BMB9393, 24 h
[18] = tested on: Staphylococcus aureus; test: Bactericidal activity against Staphylococcus aureus INCQS 00015 ATCC 25923 incubated for 24 hrs followed by transfer of microbial suspension to agar plates and measured after 24 hrs post transfer by resazurin dye-based colorimetric analysis; assay type: functional; conditions: INCQS 00015 ATCC 25923, 24 h, read-out: MBC99.9
Outline: (§2)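 From MIC wells with no visible growth, 10 µL is transferred to agar plates and incubated 24 h at 37°C. MBC is the minimum concentration inhibiting 99.9% of growth. […] Triplicate.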

[19] = tested on: Staphylococcus simulans; test: Bactericidal activity against Staphylococcus simulans INCQS 00254 ATCC 27851 incubated for 24 hrs followed by transfer of microbial suspension to agar plates and measured after 24 hrs post transfer by resazurin dye-based colorimetric analysis; assay type: functional; conditions: INCQS 00254 ATCC 27851, 24 h, read-out: MBC99.9
Outline: (§3)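 For MBC, 10 µL from each clear MIC well was plated on agar and incubated 24 h at 37°C. MBC is the minimum concentration inhibiting 99.9% of growth. […] Triplicate.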

[20] = tested on: Staphylococcus aureus; test: Bactericidal activity against methicillin-resistant Staphylococcus aureus BMB9393 incubated for 24 hrs followed by transfer of microbial suspension to agar plates and measured after 24 hrs post transfer by resazurin dye-based colorimetric analysis; assay type: functional; conditions: BMB9393, 24 h, read-out: MBC99.9; outline: as §2
[21] = tested on: Escherichia coli; test: Bactericidal activity against Escherichia coli INCQS 00033 ATCC 25922 incubated for 24 hrs followed by transfer of microbial suspension to agar plates and measured after 24 hrs post transfer by resazurin dye-based colorimetric analysis; assay type: functional; conditions: ATCC 25922 INCQS 00033, 24 h, read-out: MBC99.9; outline: as §3
[22] = tested on: Pseudomonas aeruginosa; test: Bactericidal activity against Pseudomonas aeruginosa INCQS 00099 ATCC 27853 incubated for 24 hrs followed by transfer of microbial suspension to agar plates and measured after 24 hrs post transfer by resazurin dye-based colorimetric analysis; assay type: functional; conditions: INCQS 00099 ATCC 27853, 24 h, read-out: MBC99.9; outline: as §3
[23] = tested on: Staphylococcus simulans; test: Ratio of MBC99.9 to MIC for Staphylococcus simulans INCQS 00254 ATCC 27851; assay type: functional; outline: as §1
[24] = tested on: Escherichia coli; test: Ratio of MBC99.9 to MIC for Escherichia coli INCQS 00033 ATCC 25922; assay type: functional, ATCC 25922 INCQS 00033; outline: as §1
[25] = tested on: Pseudomonas aeruginosa; test: Ratio of MBC99.9 to MIC for Pseudomonas aeruginosa INCQS 00099 ATCC 27853; assay type: functional; outline: as §1
[26] = Hemolytic activity against human erythrocytes assessed as hemolysis at 200 ug/ml after 3 hrs by spectrophotometric analysis relative to control; assay type: ADME, cell-based, Erythrocyte; conditions: read-out: Activity
Outline: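 Erythrocytes collected in citrate tubes, washed three times with PBS pH 7.4 by centrifugation and resuspended in PBS. Incubated with compounds at 200 µg/mL for 3 h at 37°C. Released hemoglobin was read in the supernatant at 545 nm against 1% Triton X-100 (complete lysis) and 1% DMSO (negative control). Below 10% hemolysis was taken as hemocompatible. Three independent experiments.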

[27] = tested on: Staphylococcus epidermidis; test: Antimicrobial activity against Staphylococcus epidermidis INCQS 00016 ATCC 12228 at 256 ug/ml after 24 hrs by microdilution assay; assay type: functional, organism-based; conditions: ATCC 12228 INCQS 00016
[28] = tested on: Staphylococcus epidermidis; test: Bactericidal activity against Staphylococcus epidermidis INCQS 00016 ATCC 12228 at 256 ug/ml incubated for 24 hrs followed by transfer of microbial suspension to agar plates and measured after 24 hrs post transfer by resazurin dye-based colorimetric analysis; assay type: functional, organism-based; conditions: ATCC 12228 INCQS 00016; outline: as §3
[29] = tested on: Staphylococcus epidermidis; test: Antimicrobial activity against Staphylococcus epidermidis INCQS 00016 ATCC 12228 after 24 hrs by microdilution assay; assay type: functional; conditions: ATCC 12228 INCQS 00016, 24 h
[30] = tested on: Staphylococcus epidermidis; test: Ratio of MBC99.9 to MIC for Staphylococcus epidermidis INCQS 00016 ATCC 12228; assay type: functional, ATCC 12228 INCQS 00016; outline: as §1
[31] = tested on: Staphylococcus epidermidis; test: Bactericidal activity against Staphylococcus epidermidis INCQS 00016 ATCC 12228 incubated for 24 hrs followed by transfer of microbial suspension to agar plates and measured after 24 hrs post transfer by resazurin dye-based colorimetric analysis; assay type: functional; conditions: ATCC 12228 INCQS 00016, 24 h, read-out: MBC99.9; outline: as §3
[32] = tested on: Staphylococcus aureus; test: Antimicrobial activity against methicillin-resistant Staphylococcus aureus BMB9393 at 256 ug/ml after 24 hrs by microdilution assay; assay type: functional, organism-based
[33] = tested on: Escherichia coli; test: Antimicrobial activity against Escherichia coli INCQS 00033 ATCC 25922 at 256 ug/ml after 24 hrs by microdilution assay; assay type: functional, organism-based; conditions: ATCC 25922 INCQS 00033
[34] = tested on: Pseudomonas aeruginosa; test: Antimicrobial activity against Pseudomonas aeruginosa INCQS 00099 ATCC 27853 at 256 ug/ml after 24 hrs by microdilution assay; assay type: functional, organism-based
[35] = tested on: Staphylococcus aureus; test: Bactericidal activity against methicillin-resistant Staphylococcus aureus BMB9393 at 256 ug/ml incubated for 24 hrs followed by transfer of microbial suspension to agar plates and measured after 24 hrs post transfer by resazurin dye-based colorimetric analysis; assay type: functional, organism-based; outline: as §2
[36] = tested on: Escherichia coli; test: Bactericidal activity against Escherichia coli INCQS 00033 ATCC 25922 at 256 ug/ml incubated for 24 hrs followed by transfer of microbial suspension to agar plates and measured after 24 hrs post transfer by resazurin dye-based colorimetric analysis; assay type: functional, organism-based; conditions: ATCC 25922 INCQS 00033; outline: as §3
[37] = tested on: Pseudomonas aeruginosa; test: Bactericidal activity against Pseudomonas aeruginosa INCQS 00099 ATCC 27853 at 256 ug/ml incubated for 24 hrs followed by transfer of microbial suspension to agar plates and measured after 24 hrs post transfer by resazurin dye-based colorimetric analysis; assay type: functional, organism-based; outline: as §3

Structure (SMILES) | MIC [1] [µg/mL] | MBC [2] [µg/mL] | zone of inhibition at 5000 µg/mL [3] [mm] | zone of inhibition at 5000 µg/mL [4] [mm] | zone of inhibition at 5000 µg/mL [5] [mm] | zone of inhibition at 5000 µg/mL [6] [mm] | zone of inhibition at 5000 µg/mL [7] [mm] | zone of inhibition at 5000 µg/mL [8] [mm] | zone of inhibition at 5000 µg/mL [9] [mm] | zone of inhibition at 5000 µg/mL [10] [mm] | zone of inhibition at 5000 µg/mL [11] [mm] | Ratio [12] | MIC [13] [µg/mL] | MIC [14] [µg/mL] | MIC [15] [µg/mL] | MIC [16] [µg/mL] | MBC [18] [µg/mL] | MBC [19] [µg/mL] | Ratio [23] | hemolysis at 3 h, 200 ug/ml [26] [%] | also measured
COC(=O)c1c(C)nc(C)c2c1C(=O)C(Br)=C(Nc1ccc(OC)cc1)C2=O | 2 to 4 (≈ 4.49 to 8.98 µM) | 2 to 4 (≈ 4.49 to 8.98 µM) |  |  |  |  |  |  |  |  |  |  |  |  |  |  |  |  |  |  | 
NC1=C(Cl)C(=O)c2ccccc2C1=O |  |  | 0 | 12 | 21 | 14 | 20 | 10 | 0 | 0 | 15 | 1 | 64 (≈ 308 µM) | 128 (≈ 617 µM) | 128 (≈ 617 µM) | 16 (≈ 77.1 µM) | 64 (≈ 308 µM) | 128 (≈ 617 µM) | 1 | 10.1 to 14.4 | MIC [17]: 64 µg/mL (≈ 308 µM); MBC [20]: 64 µg/mL (≈ 308 µM); MBC [21]: 128 µg/mL (≈ 617 µM); MBC [22]: 16 µg/mL (≈ 77.1 µM); Ratio [24]: 1; Ratio [25]: 1; Activity [27]: inactive; Activity [28]: inactive
COC(=O)c1c(CBr)nc(C)c2c1C(=O)C(Br)=C(Nc1ccc(Cl)cc1)C2=O | 2 to 4 (≈ 3.78 to 7.57 µM) | 2 to 4 (≈ 3.78 to 7.57 µM) |  |  |  |  |  |  |  |  |  |  |  |  |  |  |  |  |  |  | 
COC(=O)c1c(C)nc(C)c2c1C(=O)C(Cl)=C(N)C2=O |  |  | 0 | 15 | 18 | 16 | 12 | 0 | 0 | 0 | 0 | 1 | 64 (≈ 217 µM) | 32 (≈ 109 µM) |  |  | 64 (≈ 217 µM) | 32 (≈ 109 µM) | 1 | 10.1 to 14.4 | MIC [29]: 32 µg/mL (≈ 109 µM); Ratio [30]: 1; MBC [31]: 32 µg/mL (≈ 109 µM); Activity [32]: inactive; Activity [33]: inactive; Activity [34]: inactive; Activity [35]: inactive; Activity [36]: inactive; Activity [37]: inactive
NC1=CC(=O)c2ccccc2C1=O |  |  | 0 | 15 | 17 | 18 | 17 | 20 | 0 | 0 | 12 | 1 | 64 (≈ 370 µM) | 64 (≈ 370 µM) | 32 (≈ 185 µM) | 64 (≈ 370 µM) | 64 (≈ 370 µM) | 64 (≈ 370 µM) | 1 | 10.1 to 14.4 | MIC [29]: 128 µg/mL (≈ 739 µM); MIC [17]: 64 µg/mL (≈ 370 µM); Ratio [30]: 1; MBC [31]: 128 µg/mL (≈ 739 µM); MBC [20]: 64 µg/mL (≈ 370 µM); MBC [21]: 32 µg/mL (≈ 185 µM); MBC [22]: 64 µg/mL (≈ 370 µM); Ratio [24]: 1; Ratio [25]: 1
